Columns and labels:
[1] = target: T1, Xanthine dehydrogenase/oxidase (Bos taurus, UniProt P80457); experiment: Inhibition of bovine xanthine oxidase using xanthine as substrate preincubated for 10 mins followed by substrate addition measured for 15 mins by spectrophotometric method
Rattus norvegicus [2] = experiment: In vivo inhibition of xanthine oxidase in Wistar rat assessed as retention time of 6-MP at 50 mg/kg, ip using 6-mercaptopurine as substrate after 6 hrs by UPLC method (reference value: 4.912 min); assay type: functional, organism-based
[3] = target: T1, Xanthine dehydrogenase/oxidase; experiment: Competitive inhibition of bovine xanthine oxidase using varying levels of xanthine as substrate preincubated for 10 mins followed by substrate addition measured for 15 mins by Lineweaver-Burk plot/Dixon plot analysis
Outline: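 Run like the inhibition assay: XO (0.003 units/well) in 50 mM phosphate buffer pH 7.4, inhibitor in 90% DMSO, preincubated 10 min at 30 °C. Varied inhibitor and xanthine concentrations (0.0375, 0.075, 0.15, 0.300 mM), absorbance change at 295 nm over 15 min.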

Rattus norvegicus [4] = experiment: In vivo inhibition of xanthine oxidase in Wistar rat assessed as peak area of 6-MP at 50 mg/kg, ip using 6-mercaptopurine as substrate after 6 hrs by UPLC method (reference value: 7.3 mAU); assay type: functional
Rattus norvegicus [5] = experiment: In vivo inhibition of xanthine oxidase in Wistar rat at 50 mg/kg, ip using 6-mercaptopurine as substrate after 6 hrs by UPLC method relative to control; assay type: functional
[6] = target: Xanthine dehydrogenase/oxidase (Bos taurus) (UniProt P80457)
Xanthine dehydrogenase/oxidase (Bos taurus), sequence (P80457 whole entry, looked up): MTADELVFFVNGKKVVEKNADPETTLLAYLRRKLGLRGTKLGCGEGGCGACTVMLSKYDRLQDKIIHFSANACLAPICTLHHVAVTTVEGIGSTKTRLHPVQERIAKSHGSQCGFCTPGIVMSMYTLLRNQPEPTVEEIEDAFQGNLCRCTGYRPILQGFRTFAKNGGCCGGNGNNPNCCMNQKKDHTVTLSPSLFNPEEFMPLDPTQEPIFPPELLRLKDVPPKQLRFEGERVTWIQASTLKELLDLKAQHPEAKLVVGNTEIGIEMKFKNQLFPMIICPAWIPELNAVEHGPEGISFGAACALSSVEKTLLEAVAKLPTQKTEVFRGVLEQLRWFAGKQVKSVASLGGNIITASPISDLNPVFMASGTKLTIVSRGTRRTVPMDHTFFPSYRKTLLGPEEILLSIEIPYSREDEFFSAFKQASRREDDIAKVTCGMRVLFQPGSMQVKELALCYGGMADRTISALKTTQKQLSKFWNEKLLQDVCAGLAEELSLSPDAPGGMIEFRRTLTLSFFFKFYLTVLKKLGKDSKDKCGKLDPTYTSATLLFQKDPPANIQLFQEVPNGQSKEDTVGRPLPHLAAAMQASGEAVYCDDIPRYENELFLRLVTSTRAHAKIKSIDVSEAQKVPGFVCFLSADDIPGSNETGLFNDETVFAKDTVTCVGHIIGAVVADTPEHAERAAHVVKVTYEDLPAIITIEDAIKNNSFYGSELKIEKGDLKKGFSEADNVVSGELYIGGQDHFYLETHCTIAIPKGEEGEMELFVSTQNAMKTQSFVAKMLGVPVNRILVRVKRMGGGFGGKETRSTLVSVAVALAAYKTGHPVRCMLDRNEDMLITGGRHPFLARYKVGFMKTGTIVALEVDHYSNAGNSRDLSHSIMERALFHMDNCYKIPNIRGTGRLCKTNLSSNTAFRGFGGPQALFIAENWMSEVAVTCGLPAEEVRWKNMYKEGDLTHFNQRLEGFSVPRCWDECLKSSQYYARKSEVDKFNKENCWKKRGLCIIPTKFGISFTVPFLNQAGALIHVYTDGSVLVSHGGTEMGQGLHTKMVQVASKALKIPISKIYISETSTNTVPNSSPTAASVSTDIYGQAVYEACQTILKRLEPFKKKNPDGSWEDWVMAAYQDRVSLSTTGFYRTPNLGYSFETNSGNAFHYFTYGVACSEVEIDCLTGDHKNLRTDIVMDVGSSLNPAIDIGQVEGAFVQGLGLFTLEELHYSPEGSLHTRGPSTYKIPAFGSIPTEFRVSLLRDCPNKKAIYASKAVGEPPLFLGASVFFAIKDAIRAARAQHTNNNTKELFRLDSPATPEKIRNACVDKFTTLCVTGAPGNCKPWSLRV

T1 sequence (P80457 whole entry): as the sequence (P80457 whole entry, looked up) above

SMILES | IC50 [1] | IC50 ([1]; read-out: IC50) | other results
CCOc1ccc(/C=N/NC(=O)c2ccncc2)cc1OCC | Not Active |  | 
O=C(N/N=C/c1ccccc1Cl)c1ccncc1 | Not Active |  | 
O=C(N/N=C/c1cccc(Cl)c1)c1ccncc1 [N'-(3-CHLOROBENZYLIDENE)ISONICOTINOHYDRAZIDE] |  | 206 µM | 
COc1ccc(O)c(/C=N/NC(=O)c2ccncc2)c1 | Not Active |  | 
CCOc1cccc(/C=N/NC(=O)c2cccnc2)c1O |  | 264 µM | 
O=C(N/N=C/c1cccc([N+](=O)[O-])c1)c1ccncc1 |  | 174 µM | 
COc1ccc(/C=N/NC(=O)c2ccncc2)cc1OC [VERAZIDE] | Not Active |  | 
CCOc1ccccc1/C=N/NC(=O)c1cccnc1 | Not Active |  | 
O=C(N/N=C/c1cccc([N+](=O)[O-])c1)c1cccnc1 |  | 184 µM | 
COc1ccc(O)c(/C=N/NC(=O)c2cccnc2)c1 | Not Active |  | 
O=C(N/N=C/c1ccc(O)c(O)c1)c1cccnc1 |  | 10 µM | Retention time (Rattus norvegicus [2]): 4.9 min; Ki [3]: 7.27 µM; Activity (Rattus norvegicus [4]): 0.001 mAU
COc1cccc(/C=N/NC(=O)c2cccnc2)c1O |  | 175 µM | 
O=C(N/N=C/c1cccc(Cl)c1)c1cccnc1 |  | 205 µM | 
O=C(N/N=C/c1cc([N+](=O)[O-])ccc1Cl)c1ccncc1 | Not Active |  | 
O=C(N/N=C/c1ccccc1[N+](=O)[O-])c1ccncc1 | Not Active |  | 
CN(C)c1ccc(/C=N/NC(=O)c2cccnc2)cc1 | Not Active |  | 
COc1cccc(/C=N/NC(=O)c2ccncc2)c1O |  | 21.1 µM | Ki [3]: 15 µM
O=C(N/N=C/c1ccccc1O)c1ccncc1 [SALINAZID] | Not Active |  | 
O=C(N/N=C/c1ccc([N+](=O)[O-])cc1)c1cccnc1 | Not Active |  | 

SMILES | IC50 [1] | IC50 ([1]; read-out: IC50) | other results
Cc1ccccc1/C=N/NC(=O)c1cccnc1 |  | 180 µM | 
O=C(N/N=C/c1ccc(O)c(O)c1O)c1cccnc1 | Not Active |  | 
O=C(N/N=C/c1ccc(O)cc1)c1cccnc1 |  | 184 µM | 
O=C(N/N=C/c1c(O)cc(O)cc1O)c1ccncc1 |  | 0.96 µM | inhibition in vivo at 50 mg/kg (Rattus norvegicus [5]): 44%; Retention time (Rattus norvegicus [2]): 4.92 min; Ki [3]: 0.82 µM; Activity (Rattus norvegicus [4]): 73.5 mAU
CSc1ccc(/C=N/NC(=O)c2ccncc2)cc1 | Not Active |  | 
O=C(N/N=C/c1ccc(Cl)cc1)c1cccnc1 |  | 195 µM | 
COc1ccc(/C=N/NC(=O)c2cccnc2)c(OC)c1OC | Not Active |  | 
O=C(N/N=C/c1ccccc1)c1cccnc1 [NICOTINIC ACID BENZYLIDENE-HYDRAZIDE] |  | 211 µM | 
O=C(N/N=C/c1ccc(Cl)cc1Cl)c1ccncc1 | Not Active |  | 
CCOc1ccccc1/C=N/NC(=O)c1ccncc1 | Not Active |  | 
CCOc1ccc(/C=N/NC(=O)c2cccnc2)cc1 |  | 242 µM | 
CCOc1ccc(/C=N/NC(=O)c2ccncc2)cc1O | Not Active |  | 
O=C(N/N=C/c1ccc(Cl)cc1)c1ccncc1 |  | 179 µM | 
O=C(O)c1cccnc1 [NIACIN] |  |  | IC50 [6]: 518 µM
CCOc1cccc(/C=N/NC(=O)c2ccncc2)c1O |  | 54.8 µM | Ki [3]: 51.3 µM
CCOc1ccc(/C=N/NC(=O)c2ccncc2)cc1 |  | 330 µM | 
O=C(N/N=C/c1ccc(Cl)cc1Cl)c1cccnc1 | Not Active |  | 
O=C(N/N=C/c1cccc(O)c1)c1cccnc1 | Not Active |  | 
O=C(N/N=C/c1ccccc1)c1ccncc1 [N'-BENZYLIDENE ISONICOTINOHYDRAZIDE] | Not Active |  | 

SMILES | IC50 [1] | IC50 ([1]; read-out: IC50) | other results
O=C(N/N=C/c1ccccc1[N+](=O)[O-])c1cccnc1 | Not Active |  | 
O=C(N/N=C/c1cccc(O)c1)c1ccncc1 | Not Active |  | 
O=C(N/N=C/c1ccc(O)cc1)c1ccncc1 | Not Active |  | 
Oc1ncnc2[nH]ncc12 [ALLOPURINOL] |  |  | inhibition in vivo at 50 mg/kg (Rattus norvegicus [5]): 100%; Retention time (Rattus norvegicus [2]): 4.93 min; Activity (Rattus norvegicus [4]): 166.3 mAU
Cc1ccc(O)c(/C=N/NC(=O)c2cccnc2)c1 | Not Active |  | 
COc1ccc(/C=N/NC(=O)c2cccnc2)cc1OC | Not Active |  | 
O=C(N/N=C/c1ccc(O)c(O)c1)c1ccncc1 |  | 12.4 µM | inhibition in vivo at 50 mg/kg (Rattus norvegicus [5]): 28%; Retention time (Rattus norvegicus [2]): 4.95 min; Ki [3]: 15.5 µM; Activity (Rattus norvegicus [4]): 47.4 mAU
O=C(N/N=C/c1ccccc1F)c1cccnc1 |  | 174 µM | 
COc1cccc(O)c1/C=N/NC(=O)c1cccnc1 | Not Active |  | 
O=C(N/N=C/c1ccc([N+](=O)[O-])cc1)c1ccncc1 [N'-(4-NITROBENZYLIDENE)ISONICOTINOHYDRAZIDE] | Not Active |  | 
CN(C)c1ccc(/C=N/NC(=O)c2ccncc2)cc1 [N'-(4-DIMETHYLAMINOBENZYLIDENE)ISONICOTINOHYDRAZIDE] | Not Active |  | 
COc1ccc(/C=N/NC(=O)c2ccncc2)cc1O | Not Active |  | 
O=C(N/N=C/c1ccccc1Br)c1cccnc1 |  | 198 µM | 
O=C(N/N=C/c1ccc(O)cc1O)c1ccncc1 | Not Active |  | 
O=C(N/N=C/c1cc(O)cc(O)c1)c1cccnc1 |  | 161 µM | 
CSc1ccc(/C=N/NC(=O)c2cccnc2)cc1 | Not Active |  | 
O=C(N/N=C/c1ccccc1F)c1ccncc1 | Not Active |  | 
COc1ccccc1/C=N/NC(=O)c1cccnc1 | Not Active |  | 
